Experimental findings from ChEMBL document CHEMBL5046298, “SAR of Novel 3-Arylisoquinolinones: meta-Substitution on the Aryl Ring Dramatically Enhances Antiproliferative Activity through Binding to Microtubules” (J Med Chem, 2022) are described below.

The target of data set [1] is T1, Tubulin (Homo sapiens) (UniProt P68371+Q9H4B7+P0DPH7+P68366+Q13509+Q71U36+P04350+Q3ZCM7+P07437+P68363+Q9BQE3+Q6PEY2+Q13885+Q9BVA1+Q9BUF5). The experiment in a line: Inhibition of tubulin (unknown origin) polymerization assessed as reduction in microtubule formation by measuring reduction in absorbance at 10 uM measured every minute for 1 hr in presence of GTP by microplate reader analysis. It counts as protein-complex assay. In a few lines:
(§1)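 Cell-free turbidity assay: purified bovine tubulin diluted to 60 μM in polymerization buffer with 1 mM GTP, mixed on ice with DMSO or test agent (final 5, 10, 20 μM). […] A350 read every 1 min for 60 min at 37 °C; ΔA calculated relative to time zero.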

Data set [2] relates to HUVEC. The experiment in a line: Disruption of preestablished capillary like tubes in HUVEC cells at 25 uM incubated for 16 hrs by matrigel based bright field microscopic analysis. It counts as functional, cell-based. The note with it: Homo sapiens.
Data set [3] deals with HUVEC. The experiment in a line: Antivascular activity against HUVEC cells assessed as inhibition of capillary like tube formation at 25 uM incubated for 16 hrs by matrigel based bright field microscopic analysis. It counts as functional, cell-based. The note with it: Homo sapiens. The method, boiled down: (§2)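 Tube formation: HUVECs (25×10^3 per well) plated onto gelled Matrigel together with DMSO or test agent (0.5, 1, 2 μM or 25 μM). After 16 h, tube networks were examined by bright-field microscopy at 4×. Three independent experiments.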

Data set [4] deals with T2, Ribosyldihydronicotinamide dehydrogenase [quinone] (Homo sapiens) (UniProt P16083).
T2 sequence (whole entry): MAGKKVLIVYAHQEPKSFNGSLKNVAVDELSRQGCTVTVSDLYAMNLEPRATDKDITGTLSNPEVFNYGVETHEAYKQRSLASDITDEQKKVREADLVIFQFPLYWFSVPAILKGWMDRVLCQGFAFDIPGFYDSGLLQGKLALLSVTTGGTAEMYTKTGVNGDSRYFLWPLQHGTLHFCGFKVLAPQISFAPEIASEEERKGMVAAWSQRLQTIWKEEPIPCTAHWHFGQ
In words: Inhibition of human recombinant NQO2 at upto 100 uM. The conditions noted are these: dose microM <=100.

Data set [5] relates to SNU-423. The experiment in a line: Induction of apoptosis in human SNU-423 cells assessed as viable cells at 1 uM incubated for 24 hrs by Annexin V-APC/PI staining based flow cytometry (reference value: 92.7 %). It counts as functional. The conditions noted are these: read-out: Activity. For orientation: In flow cytometry, cells or beads pass a laser one at a time.
The test system of data set [6] is HUVEC. In words: Disruption of preestablished capillary like tubes in HUVEC cells incubated for 16 hrs by matrigel based bright field microscopic analysis. It counts as functional, cell-based. The note with it: Homo sapiens, dose 0.5-10 µM.
In data set [7] the test system is HepG2. The experiment in a line: Induction of reversible mitotic arrest in human HepG2 cells assessed as increase in cell population in sub-G0/G1 phase at 2 to 5 uM treated for 24 hrs followed by replacement with fresh medium without compound and further incubated for 24 hrs by PI staining based flow cytometry. The conditions noted are these: dose 2-5 µM. It counts as functional. In a few lines: (§3)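 HepG2 cells (5×10^5 per dish) treated 24 h, then medium replaced with compound-free medium for a further 24 h. Cells then ethanol-fixed and stained with PI/RNase A for 30 min at 37 °C. 10 000 cells analyzed by flow cytometry; phase percentages by Watson model. Compared with control by one-way ANOVA/Dunnett's.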

In data set [8] the test system is HepG2. In words: Induction of reversible mitotic arrest in human HepG2 cells assessed as restoration of cell population in S phase at 2 to 5 uM treated for 24 hrs followed by replacement with fresh medium without compound and further incubated for 24 hrs by PI staining based flow cytometry. It counts as functional. The conditions noted are these: dose 2-5 µM. The method, boiled down:
as §3

Data set [9] deals with HepG2. The experiment in a line: Induction of cell cycle arrest in human HepG2 cells assessed as increase in sub-G0/G1 cell population at 2 uM measured after 24 hrs by PI staining based flow cytometry. It counts as functional.
The nature of data set [10]: Antiproliferative activity against human THLE-3 cells assessed as inhibition of cell proliferation incubated for 24 hrs followed by 72 hrs of compound-free incubation by Sulforhodamine B assay. It counts as toxicity, cell-based. In a few lines:
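SRB growth assay: cells seeded overnight (HepG2 3000, SNU423 2000, MDA-MB-231 1500, MCF-7 2500, A549 1000, HCT116 1000, THLE-3 4000 cells/well), then exposed to a concentration range for 96 h, or 24 h followed by 72 h drug-free. DMSO ≤0.3%. TCA fixation, 0.4% SRB staining, OD at 510 nm. Growth % = OD test/OD control ×100. IC50 from four-parameter fit; at least three independent experiments.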
A general note: The SRB assay estimates cell density from bound dye.

Data set [11] relates to SNU-423. The experiment in a line: Induction of apoptosis in human SNU-423 cells assessed as viable cells at 0.5 uM incubated for 24 hrs by Annexin V-APC/PI staining based flow cytometry (reference value: 92.7 %). The note with it: read-out: Activity. It counts as functional.
In data set [12] the test system is HUVEC. In words: Cytotoxicity against HUVEC cells assessed as reduction in cell proliferation at upto 10 uM incubated for 24 hrs by Sulforhodamine B assay. It counts as toxicity, cell-based. The note with it: human. The method, boiled down: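 HUVECs plated without Matrigel at 4000 cells/well, allowed to attach overnight, then exposed to a concentration range for 24 h. Growth read by SRB: TCA fixation, 0.4% SRB dye, OD at 510 nm, expressed as % of DMSO control. Mean ± SEM of three independent experiments.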

Data set [13] concerns the target T1, Tubulin (Homo sapiens). The experiment in a line: Induction of microtubule disruption in HUVEC cells assessed as shortened microtubules with outer blebbing filled with tubulin at 0.5 to 1 uM incubated for 24 hrs by immunofluorescence based inverted microscopy. It counts as cell-based. The note with it: dose 0.5-1 µM. In a few lines:
(§4)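 HUVECs (2×10^4) adhered overnight on glass slides, no Matrigel. Treated 24 h with 0.5 or 1 μM; colchicine 0.1 μM as positive control. Fixed in 10% formalin, permeabilized with Triton X-100, blocked. Stained with anti-α-tubulin plus Cy5 secondary, phalloidin-Atto 488 for F-actin, and DAPI. Imaged by inverted fluorescence microscopy at 63×. Three independent experiments.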

For data set [14], the system named is SNU-423. The experiment in a line: Induction of apoptosis in human SNU-423 cells assessed as early apoptotic cells at 1 uM incubated for 24 hrs by Annexin V-APC/PI staining based flow cytometry (reference value: 0.94 %). It counts as functional.
Data set [15] deals with HepG2. The experiment in a line: Induction of reversible mitotic arrest in human HepG2 cells assessed as restoration of cell population in G2/M phase at 2 to 5 uM treated for 24 hrs followed by replacement with fresh medium without compound and further incubated for 24 hrs by PI staining based flow cytometry. It counts as functional. The conditions noted are these: dose 2-5 µM. In a few lines:
as §3

The test system of data set [16] is HepG2. In words: Induction of reversible mitotic arrest in human HepG2 cells assessed as restoration of cell population in G0/G1 phase at 2 to 5 uM treated for 24 hrs followed by replacement with fresh medium without compound and further incubated for 24 hrs by PI staining based flow cytometry. It counts as functional. The note with it: dose 2-5 µM. The method, boiled down:
as §3

The test system of data set [17] is HUVEC. The experiment in a line: Antivascular activity against HUVEC cells assessed as inhibition of capillary like tube formation incubated for 16 hrs by matrigel based bright field microscopic analysis. It counts as functional, cell-based. The note with it: Homo sapiens, dose 2.0 µM. The method, boiled down:
as §2

Data set [18] deals with T1, Tubulin (Homo sapiens). The experiment in a line: Inhibition of tubulin (unknown origin) polymerization assessed as reduction in microtubule formation by measuring reduction in absorbance measured every minute for 1 hr in presence of GTP by microplate reader analysis. It counts as protein-complex assay. The conditions noted are these: dose 5-20 µM. In a few lines:
as §1

In data set [19] the test system is HUVEC. The experiment in a line: Induction of actin disruption in HUVEC cells assessed as thicker and brighter actin fibers at 0.5 to 1 uM incubated for 24 hrs by phalloidin-Atto 488 staining based inverted microscopy. The note with it: Homo sapiens, dose 0.5-1 µM. It counts as cell-based. In a few lines: as §4
For data set [20], the system named is HepG2. The experiment in a line: Induction of cell cycle arrest in human HepG2 cells assessed as decrease in cell proportion at G0/G1 phase at 25 uM measured after 24 hrs by PI staining based flow cytometry. It counts as functional.
Data set [21] has as its system SNU-423. In words: Induction of apoptosis in human SNU-423 cells assessed as late apoptotic cells at 0.5 uM incubated for 24 hrs by Annexin V-APC/PI staining based flow cytometry (reference value: 0.83 %). It counts as functional.
The test system of data set [22] is HUVEC. In words: Disruption of preestablished capillary like tubes in HUVEC cells assessed as formation of short distorted tubes at 1 to 2 uM incubated for 16 hrs by matrigel based bright field microscopic analysis. It counts as functional, cell-based. The note with it: Homo sapiens, dose 1-2 µM.
Data set [23] concerns HepG2. The experiment in a line: Cytotoxicity against human HepG2 cells assessed as inhibition of colony formation at 0.5 to 1 uM incubated for 14 days by methylene blue staining based clonogenic assay. It counts as functional, cell-based. The note with it: dose 0.5-1 µM, time 14.0 day. In a few lines: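 Clonogenic survival: HepG2 seeded as single cells at 1000/well and left 10-12 h to adhere. Treated with DMSO or a concentration range for 14 days, with compound added once. Colonies fixed in 70% ethanol, stained with 0.5% methylene blue, and colonies of ≥50 cells counted. Surviving fraction = treated CFE/control CFE. Three independent experiments.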

Data set [24] has as its system HUVEC. The experiment in a line: Disruption of preestablished capillary like tubes in HUVEC cells assessed as decrease in tube junctions at 1 to 2 uM incubated for 16 hrs by matrigel based bright field microscopic analysis. The conditions noted are these: Homo sapiens, dose 1-2 µM. It counts as functional, cell-based.
In data set [25] the test system is SNU-423. The experiment in a line: Induction of apoptosis in human SNU-423 cells assessed as necrotic cells at 1 uM incubated for 24 hrs by Annexin V-APC/PI staining based flow cytometry (reference value: 5.74 %). It counts as functional.
Data set [26] concerns HUVEC. In words: Disruption of preestablished capillary like tubes in HUVEC cells assessed as rounded and retracted cells at 0.5 to 1 uM incubated for 16 hrs by matrigel based inverted microscopy. The conditions noted are these: Homo sapiens, dose 0.5-1 µM.
Data set [27] concerns SNU-423. In words: Induction of apoptosis in human SNU-423 cells assessed as early apoptotic cells at 0.5 uM incubated for 24 hrs by Annexin V- APC/PI staining based flow cytometry (reference value: 0.94 %). It counts as functional.

Active and inactive are the calls of the source. No cut-off for these calls is given here.

As for `CC(=O)O[C@H]1C(=O)[C@@]2(C)[C@H]([C@H](OC(=O)c3ccccc3)[C@]3(O)C[C@H](OC(=O)[C@H](O)[C@@H](NC(=O)c4ccccc4)c4ccccc4)C(C)=C1C3(C)C)[C@]1(OC(C)=O)CO[C@@H]1C[C@@H]2O`, the inhibition result on Tubulin (Homo sapiens) [1] is “inactive”.

For `O=c1[nH]c(-c2ccc(F)cc2)cc2cc(F)ccc12`, the outcome in the data set on HUVEC [2] and with HUVEC [3] was inactive. The inhibition result in data set [4] was “inactive”.

Broadly, the IC50 is the concentration that gives 50% inhibition. On to `O=c1[nH]c(-c2cccc(F)c2)cc2cc(F)ccc12`, for which the viability at 1 µM in the data set with SNU-423 [5] stood at 60.4%. The Activity entry with HUVEC [6] is “Dose-Dependent Effect”; with HUVEC [12], “Non-Toxic”; in the data set with SNU-423 [14], 15.1%; in the data set with HUVEC [17], “Dose-Dependent Effect”; with SNU-423 [21] it was 6.47%; in the data set on SNU-423 [25], 12.1%. For the same compound, the Activity in the data set on SNU-423 [27] stood at 5.95%. Also, the result in the data set on HepG2 [7], with HepG2 [8], with HepG2 [9], at Tubulin (Homo sapiens) [13], in the data set on HepG2 [15] and in the data set on HepG2 [16] was Active. Further, the result in the data set on HUVEC [19], in the data set with HepG2 [20], in the data set with HUVEC [22], in the data set with HUVEC [24] and in the data set with HUVEC [26] was Active. For the same compound, the IC50 at 24 h in [10] is greater than 25 µM. In the data set with SNU-423 [11], the viability at 0.5 µM is 76%. Also, the inhibition result on Tubulin (Homo sapiens) [18] and in the data set with HepG2 [23] was “Active” each time. For the same compound, the inhibition result in data set [4] is “inactive”.

As to `COC(=O)Nc1nc2cc(C(=O)c3cccs3)ccc2[nH]1`, the inhibition result at Tubulin (Homo sapiens) [1] is “Active”.

Take `COc1ccc(-c2cc3cc(F)ccc3c(=O)[nH]2)cc1`: the inhibition result in data set [4] is “inactive”.
